In ChEMBL document CHEMBL2177013, “Synthesis and biological evaluation of tylophorine-derived dibenzoquinolines as orally active agents: exploration of the role of tylophorine e ring on biological activity” (J Med Chem, 2012):
pEC50: −log10 of the molar value. Converted amounts (≈) assume the structure as drawn. The source made the active and inactive calls. The rule behind the calls is not given here.

Assays:
RAW264.7 [1] = test: Reduction in LPS/INFgamma-induced COX2 protein expression in mouse RAW264.7 cells incubated for 20 hrs by Western blotting; type: functional, cell-based
Outline: (§1)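 LPS/IFNγ-stimulated RAW264.7 cells treated with compound for 20 h. iNOS, COX-2 and GAPDH detected by Western blot; representative of at least three independent experiments.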

[2] = Apparent elimination half life in Sprague-Dawley rat at 3 mg/kg, po by HPLC-MS method; type: ADME, organism-based; parameters: dose 3 mg/kg, route oral; settings: in vivo, read-out: betat1/2(app) (converted)
Outline: (§2)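 Male rats (330−380 g, 9−10 weeks), jugular vein cannula implanted 1 day before, fasted. 3 mg/kg given iv or orally (n = 3) in DMA/PEG400 30/70 v/v. Blood (150 μL) drawn at 0, 2, 5 (iv only), 15, 30 min and 1, 2, 4, 6, 8, 12, 24 h; plasma analysed by HPLC-MS; noncompartmental analysis.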

[3] = Cmax in Sprague-Dawley rat at 3 mg/kg, po by HPLC-MS method; type: ADME, organism-based; parameters: dose 3 mg/kg, route oral; settings: in vivo; outline: as §2
[4] = Apparent elimination half life in Sprague-Dawley rat at 3 mg/kg, iv by HPLC-MS method; type: ADME, organism-based; parameters: dose 3 mg/kg, route intravenous; settings: in vivo, read-out: betat1/2(app) (converted); outline: as §2
[5] = Tmax in Sprague-Dawley rat at 3 mg/kg, po by HPLC-MS method; type: ADME, organism-based; parameters: dose 3 mg/kg, route oral; settings: in vivo; outline: as §2
[6] = tested on: Transmissible gastroenteritis virus; test: Antiviral activity against Transmissible gastroenteritis virus infected in ST cells pre-treated 2 hrs before virus infection measured 6 hrs post virus infection by immunofluorescent assay; type: functional, organism-based; settings: Alphacoronavirus 1, ST
Outline: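 ST cells, with or without 2 h compound pretreatment (10 concentrations), infected with TGEV at MOI 10. Immunofluorescence with anti-spike and anti-nucleocapsid antibodies at 6 hpi. EC50 from dose–response curves, mean of at least three experiments, each in duplicate.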

[7] = tested on: Transmissible gastroenteritis virus; test: Antiviral activity against Transmissible gastroenteritis virus infected in ST cells assessed as reduction in caspase-3 activation pre-treated before virus infection measured 16 hrs post virus infection by Western blotting; type: functional, organism-based
Outline: (§3)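 ST cells pretreated with compound, then infected with TGEV. Western blot for nucleocapsid (N) protein, caspase 3 (cleavage of procaspase 3) and GAPDH at 16 hpi. Representative of at least three independent experiments.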

RAW264.7 [8] = test: Reduction in LPS/INFgamma-induced iNOS protein expression in mouse RAW264.7 cells incubated for 20 hrs by Western blotting; type: functional, cell-based; outline: as §1
[9] = Clearance in Sprague-Dawley rat at 3 mg/kg, iv by HPLC-MS method; type: ADME, organism-based; parameters: dose 3 mg/kg, route intravenous; settings: in vivo; outline: as §2
A549 [10] = test: Growth inhibition of human A549 cells; type: functional
Outline: (§4)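 Cells seeded per well: NUGC-3 4500, HONE-1 6000, MCF-7 6500, NCI-H460 2500, HepG2 10000, A549 5000; A549 grown in RPMI 1640 with 2 g/L NaHCO₃, 2 mM L-glutamine and 10% FBS. GI₅₀ = concentration giving 50% growth inhibition, mean of at least three experiments each in duplicate. Paclitaxel served as positive control.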

[11] = Cytotoxicity against mouse RAW264.7 cells; type: cell-based
Outline: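 RAW264.7 cells stimulated with LPS/IFNγ and compound-treated in parallel with the NO assay; CC50 taken as concentration giving 50% inhibition of cell growth. Mean of at least three experiments, each in duplicate.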

NCI-H460 [12] = test: Growth inhibition of human NCI-H460 cells; type: functional; outline: as §4
[13] = Volume of distribution at steady state in Sprague-Dawley rat at 3 mg/kg, iv by HPLC-MS method; type: ADME, organism-based; parameters: dose 3 mg/kg, route intravenous; settings: in vivo, read-out: Vdss; outline: as §2
MCF7 [14] = test: Induction of c-Jun protein accumulation in human MCF7 cells incubated for 24 hrs by Western blotting; type: functional, cell-based
A549 [15] = test: Down regulation of cyclin A2 expression in human A549 cells incubated for 24 hrs by Western blotting; type: functional, cell-based
NUGC-3 = test: Growth inhibition of human NUGC3 cells; type: functional; outline: as §4
[16] = Solubility in DMA; type: physicochemical
MCF7 [17] = test: Growth inhibition of human MCF7 cells; type: functional; outline: as §4
NCI-H460 [18] = test: Induction of c-Jun protein accumulation in human NCI-H460 cells incubated for 24 hrs by Western blotting; type: functional, cell-based
[19] = AUC (0 to infinity) in Sprague-Dawley rat at 3 mg/kg, po by HPLC-MS method; type: ADME, organism-based; parameters: dose 3 mg/kg, route oral, time infinity; settings: plasma
Outline: (§5)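 Male rats (330−380 g, 9−10 weeks old), jugular vein cannulated 1 day before dosing, fasted; 3 mg/kg iv or oral in DMA/PEG400 (30/70, v/v), n = 3. Blood (150 μL) drawn at 0, 2, 5 (iv only), 15, 30 min and 1, 2, 4, 6, 8, 12, 24 h, kept on ice; plasma analysed by HPLC-MS; noncompartmental analysis.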

NCI-H460 [20] = test: Down regulation of cyclin A2 expression in human NCI-H460 cells incubated for 24 hrs by Western blotting; type: functional, cell-based
MCF7 [21] = test: Down regulation of cyclin A2 expression in human MCF7 cells incubated for 24 hrs by Western blotting; type: functional, cell-based
A549 [22] = test: Induction of c-Jun protein accumulation in human A549 cells incubated for 24 hrs by Western blotting; type: functional, cell-based
[23] = tested on: Transmissible gastroenteritis virus; test: Antiviral activity against Transmissible gastroenteritis virus infected in ST cells assessed as reduction in N-protein expression pre-treated before virus infection measured 16 hrs post virus infection by Western blotting; type: functional, organism-based; outline: as §3
[24] = Oral bioavailability in Sprague-Dawley rat at 3 mg/kg by HPLC-MS method; type: ADME, organism-based; settings: in vivo; outline: as §2
[25] = Growth inhibition of human HONE1 cells; type: functional; outline: as §4
[26] = Solubility in DMSO; type: physicochemical
Outline: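 Compound dissolved in DMSO with sonication; maximal volume before precipitation measured and used to calculate saturation solubility.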

[27] = AUC (0 to infinity) in Sprague-Dawley rat at 3 mg/kg, iv by HPLC-MS method; type: ADME, organism-based; parameters: time infinity, dose 3 mg/kg, route intravenous; settings: plasma; outline: as §5
RAW264.7 [28] = test: Antiinflammatory activity in mouse RAW264.7 cells assessed as inhibition of LPS-induced nitric oxide production incubated for 18 hrs by nitrate/nitrite assay; type: functional, cell-based; settings: RAW264.7, 18 h
Outline: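 RAW264.7 seeded 65000 cells/well, cultured 24 h, then medium replaced with complete medium containing IFNγ (20 ng/mL)/LPS (5 μg/mL) plus compound at various concentrations for 18 h; nitric oxide measured by Nitrate/Nitrite kit. EC50 as mean of at least three experiments, each in duplicate.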

HepG2 = test: Growth inhibition of human HepG2 cells; type: functional; outline: as §4
SF-268 = test: Growth inhibition of human SF268 cells; type: functional
Outline: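 SF-268 glioblastoma cells seeded 7500 cells/well in 96-well plates; growth inhibition measured with compound. GI50 as mean of at least three experiments, each in duplicate; paclitaxel positive control.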

[29] = Apparent elimination half life in Sprague-Dawley rat at 1.5 mg/kg, iv by HPLC-MS method; type: ADME, organism-based; parameters: dose 1.5 mg/kg, route intravenous; settings: in vivo, read-out: betat1/2(app) (converted)
Outline: (§6)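 Male rats (330−380 g, 9−10 weeks old) fitted with a jugular vein cannula 1 day before dosing and fasted; 1.5 mg/kg given iv or orally in DMA/PEG400 (50/50, v/v), n = 3. Blood (150 μL) drawn at 0, 2, 5 (iv only), 15, 30 min and 1, 2, 4, 6, 8, 12, 24 h. Plasma analysed by HPLC-MS; parameters by noncompartmental analysis.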

[30] = Tmax in Sprague-Dawley rat at 1.5 mg/kg, po by HPLC-MS method; type: ADME, organism-based; parameters: dose 1.5 mg/kg, route oral; settings: in vivo; outline: as §6
[31] = Clearance in Sprague-Dawley rat at 1.5 mg/kg, iv by HPLC-MS method; type: ADME, organism-based; parameters: dose 1.5 mg/kg, route intravenous; settings: in vivo; outline: as §6
[32] = Volume of distribution at steady state in Sprague-Dawley rat at 1.5 mg/kg, iv by HPLC-MS method; type: ADME, organism-based; parameters: dose 1.5 mg/kg, route intravenous; settings: in vivo, read-out: Vdss; outline: as §6
[33] = Cmax in Sprague-Dawley rat at 1.5 mg/kg, po by HPLC-MS method; type: ADME, organism-based; parameters: dose 1.5 mg/kg, route oral; settings: in vivo; outline: as §6
[34] = Apparent elimination half life in Sprague-Dawley rat at 1.5 mg/kg, po by HPLC-MS method; type: ADME, organism-based; parameters: dose 1.5 mg/kg, route oral; settings: in vivo, read-out: betat1/2(app) (converted); outline: as §6
[35] = AUC (0 to infinity) in Sprague-Dawley rat at 1.5 mg/kg, iv by HPLC-MS method; type: ADME, organism-based; parameters: time infinity, dose 1.5 mg/kg, route intravenous; settings: plasma; outline: as §6
[36] = Oral bioavailability in Sprague-Dawley rat at 1.5 mg/kg by HPLC-MS method; type: ADME, organism-based; settings: in vivo; outline: as §6
[37] = AUC (0 to infinity) in Sprague-Dawley rat at 1.5 mg/kg, po by HPLC-MS method; type: ADME, organism-based; parameters: time infinity, dose 1.5 mg/kg, route oral; settings: plasma; outline: as §6

With `CCCN1CCc2c(c3cc(OC)c(OC)cc3c3cc(OC)c(OC)cc23)C1` the Activity (RAW264.7 [1]) was “Active”, the half-life [2] was 2.4 h and the Cmax [3] was 87 ng/mL. For the same molecule, the half-life [4] was 2.7 h, the Tmax [5] was 4 h and the pEC50 [6] was 6.08. For the same molecule, the Activity [7] was “Active”, the Activity (RAW264.7 [8]) was “Active” and the clearance [9] was 60.8 mL/min/kg. The GI50 (A549 [10]) was 0.73 µM, the CC50 [11] was over 4 µM and the GI50 (NCI-H460 [12]) was 0.45 µM. For the same molecule, the Vd [13] was 9 L/kg, the Activity (MCF7 [14]) was “Active” and the Activity (A549 [15]) was “Active”. The GI50 (NUGC-3) was 0.47 µM, the solubility [16] was “soluble” and the GI50 (MCF7 [17]) was 0.51 µM. For the same molecule, the Activity (NCI-H460 [18]) was “Active”, the AUC(0-inf) [19] was 515 ng·h/mL and the Activity (NCI-H460 [20]) was “Active”. For the same molecule, the Activity (MCF7 [21]) was “Active”, the Activity (A549 [22]) was “Active” and the Activity [23] was “Active”. The bioavailability [24] was 62.8%, the GI50 [25] was 1.21 µM and the solubility [26] was 50 mM (≈ 19.8 mg/mL). For the same molecule, the AUC(0-inf) [27] was 824 ng·h/mL, the pEC50 (RAW264.7 [28]) was 5.86 and the GI50 (HepG2) was 0.77 µM.
`COc1cc2c3c(c4cc(OC)c(OC)cc4c2cc1OC)CN1CCCCCC1C3` (centres undefined) gave a pEC50 [6] of 5.98, a GI50 (NCI-H460 [12]) of 0.93 µM and a GI50 (NUGC-3) of 0.62 µM. For the same molecule, the GI50 (MCF7 [17]) was 0.96 µM, the GI50 [25] was 1.15 µM and the GI50 (SF-268) was 0.96 µM.
Work on `COc1cc2c(cc1OC)[C@@H]1[C@@H](O)[C@@H]3CCC(=O)N3C[C@@H]1c1cc(OC)c(OC)cc1-2` [TYLOPHOVATINE C] yielded a half-life [29] of 4.6 h, a Tmax [30] of 4.3 h and a clearance [31] of 37.6 mL/min/kg. The Vd [32] was 12.4 L/kg, the Cmax [33] was 39 ng/mL and the half-life [34] was 7.6 h. For the same molecule, the AUC(0-inf) [35] was 448 ng·h/mL, the bioavailability [36] was 54.3% and the AUC(0-inf) [37] was 453 ng·h/mL.
In the case of `CCCCN1CCc2c(c3cc(OC)c(OC)cc3c3cc(OC)c(OC)cc23)C1`, the pEC50 [6] was 5.36, the GI50 (A549 [10]) was 2.22 µM and the GI50 (NCI-H460 [12]) was 2.05 µM. The GI50 (NUGC-3) was 1.93 µM, the solubility [16] was “soluble” and the GI50 (MCF7 [17]) was 1.97 µM. The GI50 [25] was 2.75 µM, the solubility [26] was 45 mM (≈ 18.4 mg/mL) and the GI50 (HepG2) was 3.04 µM.
